The source of these data is the EternaBench riboswitch data.

This data set deals with MS2 coat protein. Briefly: apparent Kd, MS2 coat protein; higher = weaker binding; RNA-MaP array; FMN 200 µM where present. In short, it runs like this: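 The apparent Kd comes from binding curves fitted cluster by cluster, filtered, and summarised as a median. Those curves followed SNAP-549-labelled MS2 coat protein from 0.7 or 1.5 nM, doubling to 3 µM, on Illumina sequencing-chip clusters where stalled E. coli RNA polymerase had transcribed the designs, without and then with constant ligand. The buffer was 100 mM Tris-HCl pH 7.5, 80 mM KCl, 4 mM MgCl2, BSA, DTT, yeast tRNA and Tween-20, and green signal was normalised to red-channel RNA signal and control-cluster median Fmax.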

[1] abbreviates: designed as: OFF switch for flavin mononucleotide, no ligand.
Where [2] appears, read: ligand present: flavin mononucleotide, designed as: OFF switch for flavin mononucleotide.
Setting [3] is: designed as: ON switch for flavin mononucleotide, no ligand.
The mark [4] stands for this setting: ligand present: flavin mononucleotide, designed as: ON switch for flavin mononucleotide.

“ACAUGAGGAUCACCCAUGUUAUGUUGGGUACUAAAUUAUUCGUAGGAUAUCGUAGCUAGUUUGUGCGAGAAGGACGCAGUUUUU”: the “apparent Kd” value by setting is: under setting [1], 0.257 µM; under setting [2], 0.277 µM.
As for “CUAGCAGAUGUAGGAUAUGCUCAGGAUAACUGAGCAGAAGGACAUGAGGAUCACCCAUGUAAAGUGUCUCUAAAUAACUGCUAG”, the “apparent Kd” value is, setting by setting: under setting [1], 0.0229 µM; under setting [2], 0.0805 µM.
On the same counts, the results for “CCCAGUUAGGAAGGAUAUUGUACAUGAGGAUCACCCAUGUAAUAAAUGAGGAUCUCGGAUGUAUACAAGAAGGUCCGGAUAGGC” are 0.0716 µM and 0.136 µM.
As for “CGAGUUUUUGAGAAGGCAUAUUAUAAUAUUCCACAUGUUUACAUGAGGAUCACCCAUGUUUACUAUGAGGAUAUCAGAAUGUCG”, the “apparent Kd” value reads like this: under setting [1], 0.00472 µM; under setting [2], 0.00454 µM.
Turning to “AGAAAGUCAGGAUAUCGAAGGUAGUGGAGAGGAGUGUGGUACGAGAAGGGACAUGAGGAUCACCCAUGUAGGAG”, the “apparent Kd” value under setting [1] came to 0.0341 µM and the “apparent Kd” value under setting [2] is 0.0314 µM.
As for “UUCGUGCUGCUUUGCUGUACGAGUACAUGAGGAUCACCCAUGUAGGAUAUGGACAUGAGGAUCACCCAGAAGGAUAUGUGUUGC”, the “apparent Kd” value runs as follows: under setting [1], 0.113 µM; under setting [2], 0.141 µM.
For “AGAAACUACGAGAAGGACAUGAGGAUCACCCAUGUUUCCACUUAGUGGCAUGUAGGAUAUCGUAGUUUCAGGAUCGUGAGAUCA”, the “apparent Kd” value by setting is: under setting [1], 0.00558 µM; under setting [2], 0.0166 µM.
Turning to “CCCAACGUAACGCCACGUUGAGAGCAGGAUAUUCCGCCGUGAUCUACAUGAGGAUCACCCAUGUGGAAGAAGGGCUACACAAAA”, the “apparent Kd” value is 0.0163 µM under setting [1] and 0.146 µM under setting [2].
“AUCAUCUCGUCAGGAUAUACGUCACUGCGUCAGCAGUGUGGUAAGAUCACAUGAGGAUCACCCAUGUAGAAGGGACGAGCUGAU”: the “apparent Kd” value by setting is: under setting [1], 0.0144 µM; under setting [2], 0.226 µM.
With “GGUAGAAACAUUAACAUGAGGAUCACCCAUGUCAAAAGAAAUGAGGAUAUCGUAUUCAAUGUAUAUGAGAAGGCAUGGUCUGCC”, the “apparent Kd” value under setting [3] was 0.0157 µM and the “apparent Kd” value under setting [4] worked out at 0.0107 µM.
For “CAUAACUUUUCUCAUGUAAACAUGAGGAUCACCCAUGUAAUGAGAAGGAGGAGGCAGAGAGAAUCCUAGGAUAUCAGAAUUGUU”, the “apparent Kd” value reads like this: under setting [1], 0.00677 µM; under setting [2], 0.00643 µM.
For the sequence “CCGUCAAUCGAGAAGGGCCUAUGUGCUACACCGGCAGGAUAUCGACAUGAGGAUCACCCAUGUUGGCGAUCCUUUUUGGCGGAC”, the “apparent Kd” value reads like this: under setting [1], 0.135 µM; under setting [2], 0.0365 µM.
As for “UUUACAUGAGGAUCACCCAUGUCUUGAAAGAUUAGUUUUGGUGAGGAUAUACAUGAUAAAGAAUUGUAGAAGGCACUGGGUACA”, the “apparent Kd” value under setting [3] turned out to be 0.258 µM and the “apparent Kd” value under setting [4] was determined as 0.124 µM.
With “AAGAAGUGAGGAUAUAGUUGCACUAGCUAAUGCUAGUGCAACUAGAAGGCACAUGAGGAUCACCCAUGUAAAAG”, the “apparent Kd” value reads like this: under setting [1], 0.0291 µM; under setting [2], 0.0419 µM.
On to “GGAUGACAAAGUCAUCCAAAUCGAACAUGAGGAUCACCCAUGUAGGAUAUGCUUCUCAAAGAGAAGCAGAAGGACAUGUGCUUU”, for which the “apparent Kd” value under setting [1] came out at 0.0378 µM and the “apparent Kd” value under setting [2] stood at 0.228 µM.
Regarding “AAAAAGUGAGGAUAUACAUGAGGAUCACCCAUGUGAAAUCGGAAAAAAAACGAAAAAAGUAGAAGGCACAAAAA”, the “apparent Kd” value reads like this: under setting [1], 0.0253 µM; under setting [2], 0.0245 µM.
For “AAUCGAUGAUCAGGAUAUGUGGAGCCUCUAAGCGAUGAGGCGUACAUGAGGAUCACCCAUGUGACACAGAAGGGAUACAUGCGG”, the “apparent Kd” value was determined as 0.0607 µM under setting [3] and 0.00843 µM under setting [4].
The matching figures for “UUGGACGUCGUAGGAUAUGUAGGAUAUUCCUACAUGAGGAUCACCCAUGUUGACAUGGAAUAAGGACAGAAGGACGAUGUCCAU”: 0.0234 µM and 0.00528 µM.
Take “CUUUAGUGAGGAUAUCUGGCUUCGAUCGUGAGAUCGAGGCUAGAGAAGGCACAUGAGGAUCACCCAUGUUCCUU”: the “apparent Kd” value under setting [1] turned out to be 0.0154 µM and the “apparent Kd” value under setting [2] was determined as 0.0347 µM.
Take “GCAUUUGAAGGAUAUGUCUUCGGAAACAUGAGGAUCACCCAUGUAAUACUCAUAUCACGGACAGAAGGUCAGGGUC”: the “apparent Kd” value reads like this: under setting [1], 0.0352 µM; under setting [2], 0.0409 µM.
Regarding “CUUUAACACCAGAAGGACAUGAGGAUCACCCAUGUAGGAUAUGGGACUCCUAGUAGGCAUAUUGUGCUUCCGGUAGGACAAGGA”, the “apparent Kd” value under setting [3] came to 0.478 µM and the “apparent Kd” value under setting [4] was 0.0622 µM.
The matching figures for “UGGUACUAGGGAGGAUAUGGGAAGGUACAUGAGGAUCACCCAUGUUUAAGAAUGCCGAGAGGCAACUAGAAGGCCCUAGUACCU”: 0.204 µM and 0.0136 µM.
Turning to “ACAACCAGAGGAUAUGCGCAUAGAUCAGACUUUGUUUCUGAACAUGAGGAUCACCCAUGUAGAAGGCUGUAACA”, the “apparent Kd” value reads like this: under setting [1], 0.0349 µM; under setting [2], 0.0339 µM.
“CCUCGCUGUUAGAAGGCACCUUCGGCUUUGGCUUUUGGAGUUGGGCGAUGGUGAGGAUAUAACAUGAGGAUCACCCAUGUUCAA”: the “apparent Kd” value under setting [2] worked out at 0.0651 µM.
Consider “AGUGUGUGGCAGGAUAUGCGAUUUGUAGGUGUUGCAGAAGGGUCUACAUGAGGAUCACCCAUGUGUGCGGUUGA”, for which the “apparent Kd” value is, setting by setting: under setting [1], 0.283 µM; under setting [2], 0.57 µM.
With “GGAUAGGACAGAGGAUAUACGUGCUAGAGAUACUAGCAAAAUGUCCUCACAUGAGGAUCACCCAUGUAGAAGGCUGUCCUAUCG”, the “apparent Kd” value amounted to 0.00796 µM under setting [1] and 0.156 µM under setting [2].
On to “GCCUCAGAAUUAAUUGUGAGAAGCAGAAGGCUAUAUCUCAUGUUAAACAUGAGGAUCACCCAUGUAGAGGAUAUGCUAUUACAG”, for which the “apparent Kd” value reads like this: under setting [1], 0.0589 µM; under setting [2], 0.282 µM.
On to “UAUAUAUAGUAAGGAUAUGUAUAUAUUUCAUAAACAGAAGGUACUGACAUGAGGAUCACCCAUGUUUUAGUGUGGGCAUGUAGA”, for which the “apparent Kd” value reads like this: under setting [1], 0.0601 µM; under setting [2], 0.0838 µM.
As for “GGGUCAACAUGAGGAUCACCCAUGUAGGAUAUCGCUAUUGUAAUCAUGAAACAUGAUUACAAUAGCGAGAAGGACAUAUGCUUU”, the “apparent Kd” value under setting [1] was determined as 0.0123 µM and the “apparent Kd” value under setting [2] was 0.0254 µM.
On to “GUAGCAUACCGAGGAUAUUCAUACCGUAAUCGGACAUGAGGAUCACCCAUGUGGCGAAAGCCUUGGGAGAAGGCGGAAUGCUAC”, for which the “apparent Kd” value is, setting by setting: under setting [3], 0.63 µM; under setting [4], 0.0276 µM.
Turning to “UGAUAGGACAGAGGAUAUACGUGCUAGAGAUACUAGCAAAGUAUCUUGACAUGAGGAUCACCCAUGUAGAAGGCUGUCCUAUCU”, the “apparent Kd” value under setting [1] worked out at 0.00599 µM and the “apparent Kd” value under setting [2] was determined as 0.0143 µM.
As to “ACGCCCUGAGGAUAUCUUAUCCCGUACAUGAGGAUCACCCAUGUUUUCCUCCGGGCUCCGAGAGAAGGCAGGCCCA”, the “apparent Kd” value runs as follows: under setting [1], 0.0422 µM; under setting [2], 0.0759 µM.
Regarding “UCAAAUGCCGUAGGAUAUAAUGUGCGCCGUCCGUGAGAUGUAAAUUGACAUGAGGAUCACCCAUGUUAGAAGGGCGGCAUCAGC”, the “apparent Kd” value reads like this: under setting [1], 0.00588 µM; under setting [2], 0.00592 µM.
In the case of “UCAGGAGUCACAGGAUAUCCGGCAUAGCAUACAGGAGAAGGGUGAUCACAAGCACAUGAGGAUCACCCAUGUGACAUUUGUGGA”, the “apparent Kd” value came to 0.115 µM under setting [3] and 0.0495 µM under setting [4].
For “GAAUUCGCAUGAGGAUAUGCACUCAUUUCAUGUGCAGAAGGUAUAACAUUAGACAUGAGGAUCACCCAUGUAUUGGUCAGUAAC”, the “apparent Kd” value came out at 0.015 µM under setting [3] and 0.0134 µM under setting [4].
For “AAUAAACACACAGGAUAUAGCAUCGUCGUUGCGAACUUAGCGACGACGAUGCUAGAAGGGUGAACACAUGAGGAUCACCCAUGU”, the “apparent Kd” value under setting [4] worked out at 0.0384 µM.
Turning to “GUGGUCAGACAUGAGGAUCACCCAUGUGGAAUAAAUAACACACAGGAUAUGUAAUAUAAAAUAUAACAGAAGGGUGGAUUGGUG”, the “apparent Kd” value under setting [3] was 0.352 µM and the “apparent Kd” value under setting [4] is 0.181 µM.
With “UACUAUAAGGAGGAUAUCGUAUCGGAGACGAUACGAGAAGGCUUAACAUGAGGAUCACCCAUGUUCUUCAAUAU”, the “apparent Kd” value under setting [1] was 0.0154 µM and the “apparent Kd” value under setting [2] came out at 0.0183 µM.
For the sequence “UUCUUGGCAGGAUAUGCUUUUUUAGACAUGAGGAUCACCCAUGUGAUUAUUUUUGGUUUUGCAGAAGGGCCUUAAU”, the “apparent Kd” value was 0.0654 µM under setting [1] and 0.0872 µM under setting [2].
On the same counts, the results for “AAGUAGUGUGUGAGGAUAUUGGUGGAAUGACAUAUUAAGAAGGCACAUGAGGAUCACCCAUGUGGGUUGUCACG” are 0.0492 µM and 0.12 µM.
For “AGUAUGUACGCAGGAUAUACAUGAGGAUCACCCAUGUGGAACAGUGUAGUACUAGUUGAUCCUCAGUAGAAGGGCGGCCGAAUA”, the “apparent Kd” value by setting is: under setting [1], 0.0493 µM; under setting [2], 0.0626 µM.
The matching figures for “UCCUGAUUGAGAGUUAGGAGUGGUAGAAGGCGACCGGUGCCAGAUGACAUGAGGAUCACCCAUGUCGAGGAUAUACCACAGAAU”: 0.00804 µM and 0.0154 µM.
With “ACAUGAGGAUCACCCAUGUUCACAUAGGAUAUUGAUUAUAUUGGUUUAAGAAUAGUAAUUGACCUCAAGAAGGAUGCCUGAUCU”, the “apparent Kd” value under setting [3] stood at 0.0153 µM and the “apparent Kd” value under setting [4] came out at 0.0122 µM.
As to “AAAAAGGCAGGAUAUACAAAAAAGAGAAGAGAGGAGGAGGGACAUGAGGAUCACCCAUGUAGAAGGGCCAAAAA”, the “apparent Kd” value under setting [1] was determined as 0.0315 µM and the “apparent Kd” value under setting [2] came out at 0.0374 µM.
As for “CAGUACUGAGGAUAUACAUGAGGAUCACCCAUGUGAACCAGCUAGGAAACUAGCAAAGGUAGAAGGCAGUACUG”, the “apparent Kd” value was determined as 0.0213 µM under setting [1] and 0.259 µM under setting [2].
As for “GAUAGAGAGCAGGAUAUCUUGGAUAAGUAUUGUAGAGAAGGGCUCACAUGAGGAUCACCCAUGUGGUCCUAGAU”, the “apparent Kd” value is, setting by setting: under setting [1], 0.0142 µM; under setting [2], 0.0342 µM.
Regarding “UAAAUCAAGUCAGGAUAUCGUGCGGUUGGUCGUUACAUGAGGAUCACCCAUGUCUUCCGUUAGCUCGAGAAGGGACGUGAGCCC”, the “apparent Kd” value worked out at 0.04 µM under setting [3] and 0.0115 µM under setting [4].
For “AAUUUAAUACAUGAGGAUCACCCAUGUAAUACUUGUAAGAUCAAGGAUAUCAGCUCGAAUAGAGCUGAGAAGGUGAUCACAUGU”, the “apparent Kd” value runs as follows: under setting [3], 0.0759 µM; under setting [4], 0.227 µM.
